TRPC4 potent: positive allosteric modulators of TRPC4, primary screen, cell-based, mouse TRPC4beta, HEK293 mu-opioid, Fluo-4 calcium. Short transient receptor potential channel 4 (Mus musculus), Q9QUQ5. DAMGO EC20, Fluo-4 Ca2+ flux; active compounds read high. B-score at 10 µM. hit rate 0.42% among 310,000. AID 2227, 2009;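 active means B-score of calcium response area above 5 SD of library B-scores, with initial fluorescence ratio within 5 SD of library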
Target sequence (Q9QUQ5 whole entry, looked up): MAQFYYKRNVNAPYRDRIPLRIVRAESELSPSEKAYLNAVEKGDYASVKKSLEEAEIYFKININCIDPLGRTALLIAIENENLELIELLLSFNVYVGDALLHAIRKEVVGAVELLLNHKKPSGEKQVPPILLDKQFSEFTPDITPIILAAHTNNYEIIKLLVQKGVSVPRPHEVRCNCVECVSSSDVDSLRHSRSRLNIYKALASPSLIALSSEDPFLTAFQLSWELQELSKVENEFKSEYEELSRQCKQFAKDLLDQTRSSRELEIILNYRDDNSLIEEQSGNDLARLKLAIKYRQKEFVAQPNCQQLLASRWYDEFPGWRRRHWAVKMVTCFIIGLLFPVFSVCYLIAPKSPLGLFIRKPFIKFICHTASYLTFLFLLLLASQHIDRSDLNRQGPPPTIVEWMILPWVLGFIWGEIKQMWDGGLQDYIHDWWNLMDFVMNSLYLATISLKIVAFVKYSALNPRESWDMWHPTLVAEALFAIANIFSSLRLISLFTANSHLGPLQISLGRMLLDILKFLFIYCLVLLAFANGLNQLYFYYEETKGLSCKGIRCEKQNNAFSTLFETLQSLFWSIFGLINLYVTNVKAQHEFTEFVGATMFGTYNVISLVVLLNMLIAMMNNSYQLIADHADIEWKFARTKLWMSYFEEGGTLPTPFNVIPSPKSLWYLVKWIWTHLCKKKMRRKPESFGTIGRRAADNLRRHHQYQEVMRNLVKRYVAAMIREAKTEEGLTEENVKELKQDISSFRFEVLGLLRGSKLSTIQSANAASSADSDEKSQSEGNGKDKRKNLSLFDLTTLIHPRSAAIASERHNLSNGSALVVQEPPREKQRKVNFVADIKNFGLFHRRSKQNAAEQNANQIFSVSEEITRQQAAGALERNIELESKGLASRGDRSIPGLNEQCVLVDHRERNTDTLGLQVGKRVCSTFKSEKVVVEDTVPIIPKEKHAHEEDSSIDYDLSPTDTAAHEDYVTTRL
TRPC6 inhibitor: mouse TRPC6 channel inhibitors, primary screen, cell-based, HEK293, membrane potential dye; ACh-evoked depolarization; active compounds read low; Short transient receptor potential channel 6 (Mus musculus), Q61143; hit rate 1.1% among 310,000; B-score at 10 µM; AID 2553, 2010;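 active means B-score under library mean minus 3 SD, initial fluorescence not abnormally high, positive integrated signal ratio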;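 further: B-score derived from integrated fluorescence ratio over the kinetic read; more negative B-score means stronger inhibition of depolarization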
TRPC4 inh: inhibitors of mouse TRPC4 channel, primary screen, Fluo4 calcium, HEK293 TRPC4beta/mu-opioid cells | DAMGO-evoked Fluo4 calcium flux; active compounds read low | B-score at 10 µM | hit rate 0.39% among 300,000 | AID 2247, 2010;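 active means B-score over 3 SD under the library average, no early fluorescence shift, positive overall ratio signal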
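Assay system: TRPC4beta/mu-opioid receptor HEK293 cell line; compound dosing: single concentration per test compound; detection: Fluo4 Ca2+ flux fluorescence; evaluation: per-well B score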
TRPC6 activator: mouse TRPC6 channel activators, primary screen, cell-based, HEK293, membrane potential dye; hit rate 0.13% among 310,000; B-score at 10 µM; AID 2550, 2010; Short transient receptor potential channel 6 (Mus musculus), Q61143; HEK293-TRPC6 membrane potential dye fluorescence; active compounds read high;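 active means B-score of the integrated fluorescence ratio above library mean plus 3 SD, and starting fluorescence ratio within library mean plus 5 SD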;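 further: higher score means more depolarization so channel activation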
TRPC4 act: activators of mouse TRPC4 channel, primary screen, Fluo4 calcium, HEK293 TRPC4beta/mu-opioid cells; Short transient receptor potential channel 4 (Mus musculus), Q9QUQ5; Fluo4 calcium fluorescence; active compounds read high; B-score at 10 µM; hit rate 0.49% among 310,000; AID 2237, 2010;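 active means B-score above 5 SD of library B-scores, and initial fluorescence ratio not above library mean plus 5 SD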;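 further: positive B-score marks a calcium rise read as TRPC4 activation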
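Technique: kinetic Fluo4 calcium fluorescence; Test system: TRPC4beta and mu-opioid receptor HEK293 stable cells; Measure: B-scored integrated calcium fluorescence ratio; Benchmarks: low control buffer alone, high control maximal DAMGO; Schedule: 45 min room-temperature Fluo4 loading, 110 s read.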
TRPC4 sel inh 2: second check of whether TRPC6 inhibitors also affect mouse TRPC4; HEK293 TRPC4/MOR, membrane potential dye fluorescence; channel activated by saturating DAMGO dose; inhibition, % at 10 µM; hit rate 42% among 920; AID 2776; shares compounds with TRPC6 inhibitor;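 active means compounds whose fluorescence signal differed from control wells by over 3 SD, either direction, in both duplicate plates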
TRPC4 spec: mouse TRPC4 modulation by TRPC6 hits, confirmation, selectivity assay for TRPC6 inhibitor project, cell-based, HEK293 TRPC4/mu-opioid, membrane potential dye; shares compounds with TRPC6 inhibitor; membrane potential fluorescence; activity change, negative = inhibition, % at 10 µM; hit rate 61% among 920; AID 2777, 2010;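 active means rise or fall in signal beyond 3 SD of buffer-only wells in both replicate plates, either sign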;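 further: integrated kinetic ratio of fluorescence range over baseline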
HEK293 MPD ctr 2-1: nonspecific membrane potential effects, parental HEK293, confirmation, counter-screen for TRPC6 inhibitor project, cell-based, second counter screen | shares compounds with TRPC6 inhibitor | signal change vs control, % at 10 µM | hit rate 31% among 920 | parental HEK293 membrane potential dye fluorescence; maximal acetylcholine challenge after compound addition;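 active means membrane potential signal moving either way by over 3 SD of the maximum-effect control, in both duplicate plates, meaning non-specific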
HEK293 MPD ctr-1: membrane potential modulation in parental HEK293, confirmation, counter-screen for TRPC6 inhibitor project, cell-based | shares compounds with TRPC6 inhibitor | parental HEK293 membrane potential dye fluorescence | membrane potential signal change, % at 10 µM | hit rate 60% among 920 | AID 2780, 2010;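 active means membrane potential signal shifting up or down by more than 3 SD of buffer-only wells, on both duplicate plates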
HEK293 MPD ctr-2: parental HEK293 membrane potential modulation, confirmation, counter-screen for TRPC6 modulator project, cell-based; shares compounds with TRPC6 inhibitor; membrane potential dye fluorescence; membrane potential signal change, % at 10 µM; hit rate 51% among 2,400;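 active means membrane potential signal moves up or down beyond 5 SD from buffer-only wells, on both duplicate plates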
HEK293 MPD ctr 2-2: parental HEK293 nonspecific activity of TRPC6 modulators, second screen. hit rate 14% among 2,400. AID 488926. shares compounds with TRPC6 inhibitor. inhibition, % at 10 µM. membrane potential dye fluorescence; after compound, maximal acetylcholine stimulation;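 active means membrane potential signal drops by more than 5 SD from the mean control signal, in both duplicate plates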
TRPC4/MOR mod: TRPC4 modulation by TRPC6 hit compounds, confirmation, selectivity assay for TRPC6 modulator project, cell-based, HEK293 TRPC4/mu-opioid, membrane potential dye, mouse; hit rate 69% among 2,400; shares compounds with TRPC6 inhibitor; percent change from control (negative = decrease, positive = increase), % at 10 µM; membrane potential fluorescence;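 active means membrane potential signal moved up or down beyond 5 SD of buffer control wells, in both duplicate plates, actives on both sides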
TRPC4 ctr inh 2: mouse TRPC4 off-target activity of TRPC6 modulators, second screen; HEK293 TRPC4/mu-opioid, membrane potential dye fluorescence; stimulated with maximal-effect DAMGO; shares compounds with TRPC6 inhibitor; AID 488928; hit rate 55% among 2,400; inhibition, % at 10 µM;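 active means drop in membrane potential signal beyond 5 SD of the control wells in both duplicate plates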;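 further: TRPC4 counter screen for TRPC6 hits run under conditions tuned for TRPC6 not TRPC4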
TRPC6 block conf: mouse TRPC6 channel inhibitors, confirmation, HEK293 cells, membrane potential dye, duplicate. shares compounds with TRPC6 inhibitor. ACh-evoked depolarization. inhibition, % at 10 µM. hit rate 43% among 3,300. AID 488960, 2010;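 active means fluorescence ratio falls more than 5 SD below the full-stimulation control mean, in both duplicate runs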;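 further: integrated fluorescence ratio of peak minus minimum over baseline after agonist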
TRPC6 act confirm: mouse TRPC6 channel activators, confirmation, HEK293 cells, membrane potential dye, duplicate; shares compounds with TRPC6 inhibitor; HEK293-TRPC6 membrane potential dye fluorescence, FDSS; activation, % at 10 µM; hit rate 11% among 2,800;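 active means ratio signal rise beyond 5 SD above unstimulated control wells' mean, seen in both duplicate runs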
Hits are given with their value. An excerpt weighted towards active compounds, which were near 2.3% of everything screened.

How did O=C(OCCN1CCCC1)C1(c2ccccc2)CCCC1 do in these assays?
TRPC4 potent: inactive; TRPC6 inhibitor: -8; TRPC4 inh: inactive; TRPC6 activator: inactive; TRPC4 act: inactive; TRPC4 sel inh 2: inactive; TRPC4 spec: 9.8%; HEK293 MPD ctr 2-1: 15.5%; HEK293 MPD ctr-1: 12.6%; TRPC6 block conf: 63.6%

What do the screens show for `O=C(COC(=O)C1CCN(S(=O)(=O)c2ccc3c(c2)OCCO3)CC1)Nc1ccc(C(F)(F)F)cc1`?
TRPC4 potent: inactive; TRPC6 inhibitor: inactive; TRPC4 inh: inactive; TRPC6 activator: inactive; TRPC4 act: inactive

How did CCn1c(SCC(=O)Nc2ccc3c(c2)n(C)c(=O)n3C)nnc1-c1ccncc1 do in these assays?
TRPC4 potent: inactive; TRPC6 inhibitor: inactive; TRPC4 inh: inactive; TRPC6 activator: 12; TRPC4 act: inactive; HEK293 MPD ctr-2: 246%; HEK293 MPD ctr 2-2: inactive; TRPC4/MOR mod: 36%; TRPC4 ctr inh 2: inactive; TRPC6 block conf: inactive; TRPC6 act confirm: 118%

Results for CCn1c2c(c(=N)c3ccccc31)CCC2 ?
TRPC4 potent: inactive; TRPC6 inhibitor: -11; TRPC4 inh: inactive; TRPC6 activator: inactive; TRPC4 act: inactive; TRPC4 sel inh 2: 67.5%; TRPC4 spec: -33.5%; HEK293 MPD ctr 2-1: -12.0%; HEK293 MPD ctr-1: -593.0%; TRPC6 block conf: 72.0%; TRPC6 act confirm: inactive

How did CCN1CCN(c2nc3c(C)cccn3c(=O)c2/C=C(\C#N)S(=O)(=O)c2ccc(C)cc2)CC1 do in these assays?
TRPC4 potent: inactive; TRPC6 inhibitor: -5.1; TRPC4 inh: inactive; TRPC6 activator: inactive; TRPC4 act: inactive; HEK293 MPD ctr-2: -77%; HEK293 MPD ctr 2-2: inactive; TRPC4/MOR mod: -22%; TRPC4 ctr inh 2: 96%; TRPC6 block conf: inactive; TRPC6 act confirm: inactive

How did CC(C)Oc1ccc(Cl)cc1Nc1nc(NCCO)nc(N2CCCC2)n1 do in these assays?
TRPC4 potent: inactive; TRPC6 inhibitor: inactive; TRPC4 inh: inactive; TRPC6 activator: inactive; TRPC4 act: inactive

What do the screens show for `COc1ccc(-c2nc(-c3cccs3)c(-c3cccs3)[nH]2)cc1OC`?
TRPC4 potent: inactive; TRPC6 inhibitor: -5.52; TRPC4 inh: inactive; TRPC6 activator: inactive; TRPC4 act: inactive; HEK293 MPD ctr-2: inactive; HEK293 MPD ctr 2-2: inactive; TRPC4/MOR mod: inactive; TRPC4 ctr inh 2: inactive; TRPC6 block conf: inactive; TRPC6 act confirm: inactive

Results for COc1ccc(N2CC(C(=O)N3CCc4ccccc43)CC2=O)cc1 (stereo not given) ?
TRPC4 potent: inactive; TRPC6 inhibitor: inactive; TRPC4 inh: inactive; TRPC6 activator: inactive; TRPC4 act: inactive

What do the screens show for `O=C(COc1ccc(Br)cc1CNCCCN1CCOCC1)Nc1ccccc1`?
TRPC4 potent: inactive; TRPC6 inhibitor: inactive; TRPC4 inh: inactive; TRPC6 activator: inactive; TRPC4 act: inactive

What do the screens show for `OCCCNc1c2ccccc2nc2ccccc12`?
TRPC4 potent: inactive; TRPC6 inhibitor: -6.1; TRPC4 inh: -6; TRPC6 activator: inactive; TRPC4 act: inactive; HEK293 MPD ctr-2: -231%; HEK293 MPD ctr 2-2: inactive; TRPC4/MOR mod: -36%; TRPC4 ctr inh 2: 46%; TRPC6 block conf: 37%; TRPC6 act confirm: inactive

What do the screens show for `COc1cc(C)c(S(=O)(=O)N2CCN(C)CC2)cc1C`?
TRPC4 potent: inactive; TRPC6 inhibitor: inactive; TRPC4 inh: inactive; TRPC6 activator: inactive; TRPC4 act: inactive

How did CC1CCC(C(=O)NC(C(=O)Nc2ccccn2)C(C)C)CC1 (stereo not given) do in these assays?
TRPC4 potent: inactive; TRPC6 inhibitor: inactive; TRPC4 inh: inactive; TRPC6 activator: inactive; TRPC4 act: inactive

Results for O=C1Nc2ccc(F)cc2C12OCCO2 ?
TRPC4 potent: inactive; TRPC6 inhibitor: inactive; TRPC4 inh: inactive; TRPC6 activator: inactive; TRPC4 act: inactive

Results for NC(=O)C1(N2CCCCC2)CCN(S(=O)(=O)c2cc(Cl)sc2Cl)CC1 ?
TRPC4 potent: inactive; TRPC6 inhibitor: inactive; TRPC4 inh: inactive; TRPC6 activator: inactive; TRPC4 act: inactive

What do the screens show for `O=C(NCC1CCN(c2ccc(S(=O)(=O)N3CCOCC3)cc2)CC1)c1cccc(Cl)c1`?
TRPC4 potent: inactive; TRPC6 inhibitor: -6.3; TRPC4 inh: inactive; TRPC6 activator: inactive; TRPC4 act: inactive; HEK293 MPD ctr-2: inactive; HEK293 MPD ctr 2-2: inactive; TRPC4/MOR mod: -30%; TRPC4 ctr inh 2: inactive; TRPC6 block conf: 45%; TRPC6 act confirm: inactive
